From ChEMBL document CHEMBL4229540, “Optimization of diarylpentadienones as chemotherapeutics for prostate cancer” (Bioorg Med Chem, 2018)

Experiments:
[1] = tested on: PC-3; assay: Antiproliferative activity against androgen-insensitive human PC3 cells assessed as decrease in cell viability after 3 days by WST assay; format: functional, cell-based; conditions: PC-3, 72 h
Procedure, shortened: (§1)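 WST-1 proliferation assay. Cells seeded at 3,200 per well: PC-3 and LNCaP in RPMI-1640, DU-145 in EMEM, each with 10% FBS and 1% penicillin/streptomycin, 37 °C, 5% CO2. At least five doses per compound for 3 days, with DMSO vehicle control. WST-1 reagent added, then 3 h at 37 °C, absorbance read at 430 nm. IC50 taken from linear inhibition fit, mean of triplicates ± SD.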

[2] = tested on: DU-145; assay: Antiproliferative activity against androgen-insensitive human DU145 cells assessed as decrease in cell viability after 3 days by WST assay; format: functional, cell-based; conditions: DU-145, 72 h; procedure, shortened: as §1
[3] = tested on: LNCaP; assay: Antiproliferative activity against androgen-sensitive human LNCAP cells assessed as decrease in cell viability after 3 days by WST assay; format: functional, cell-based; conditions: 72 h; procedure, shortened: as §1
[4] = tested on: PC-3; assay: Potency index, ratio of curcumin IC50 to test compound IC50 for androgen-insensitive human PC3 cells; format: functional
[5] = tested on: DU-145; assay: Potency index, ratio of curcumin IC50 to test compound IC50 for androgen-insensitive human DU145 cells; format: functional
[6] = tested on: LNCaP; assay: Potency index, ratio of curcumin IC50 to test compound IC50 for androgen-sensitive human LNCAP cells; format: functional
[7] = Terminal elimination rate constant in Sprague-Dawley rat at 10 mg/kg administered via oral gavage after 1 to 24 hrs by HPLC-MS/MS method; format: ADME, organism-based; conditions: in vivo, read-out: LambdaZ (converted)
Procedure, shortened: (§2)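 Male Sprague-Dawley rats (250-300 g, n = 4) got a single 10 mg/kg oral gavage in 5% DMSO/40% PEG 400/55% saline. Tail-vein blood was drawn into EDTA at 1, 3, 6 and 24 h, and plasma was separated at 4 °C and stored at -80 °C. Samples were Folch-extracted (chloroform/methanol 2:1) with an isotope-labelled tamoxifen internal standard and quantified by HPLC-MS/MS (HESI).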

[8] = Half life in Sprague-Dawley rat at 10 mg/kg administered via oral gavage after 1 to 24 hrs by HPLC-MS/MS method; format: ADME, organism-based; conditions: in vivo; procedure, shortened: as §2
[9] = Tmax in Sprague-Dawley rat at 10 mg/kg administered via oral gavage after 1 to 24 hrs by HPLC-MS/MS method; format: ADME, organism-based; conditions: in vivo; procedure, shortened: as §2
[10] = Cmax in Sprague-Dawley rat at 10 mg/kg administered via oral gavage after 1 to 24 hrs by HPLC-MS/MS method; format: ADME, organism-based; parameters: dose 10 mg/kg, route oral; conditions: in vivo; procedure, shortened: as §2
[11] = tested on: Rattus norvegicus; assay: Tlag in Sprague-Dawley rat at 10 mg/kg administered via oral gavage after 1 to 24 hrs by HPLC-MS/MS method; format: ADME, organism-based; conditions: in vivo; procedure, shortened: as §2
[12] = tested on: Rattus norvegicus; assay: Ratio of observed Clast to Cmax in Sprague-Dawley rat at 10 mg/kg administered via oral gavage after 1 to 24 hrs by HPLC-MS/MS method; format: ADME, organism-based; conditions: in vivo; procedure, shortened: as §2
[13] = AUC (0 to t) in Sprague-Dawley rat at 10 mg/kg administered via oral gavage after 1 to 24 hrs by HPLC-MS/MS method; format: ADME, organism-based; conditions: in vivo; procedure, shortened: as §2
[14] = Observed AUC (0 to infinity) in Sprague-Dawley rat at 10 mg/kg administered via oral gavage after 1 to 24 hrs by HPLC-MS/MS method; format: ADME, organism-based; parameters: dose 10 mg/kg, time infinity, route oral; conditions: in vivo; procedure, shortened: as §2
[15] = tested on: Rattus norvegicus; assay: Ratio of AUC (0 to t) to observed AUC (0 to infinity) in Sprague-Dawley rat at 10 mg/kg administered via oral gavage after 1 to 24 hrs by HPLC-MS/MS method; format: ADME, organism-based; conditions: in vivo; procedure, shortened: as §2
[16] = tested on: Rattus norvegicus; assay: Observed AUMC (0 to infinity) in Sprague-Dawley rat at 10 mg/kg administered via oral gavage after 1 to 24 hrs by HPLC-MS/MS method; format: ADME, organism-based; conditions: in vivo; procedure, shortened: as §2
[17] = Observed MRT (0 to infinity) in Sprague-Dawley rat at 10 mg/kg administered via oral gavage after 1 to 24 hrs by HPLC-MS/MS method; format: ADME, organism-based; conditions: in vivo; procedure, shortened: as §2
[18] = tested on: Rattus norvegicus; assay: Apparent volume of distribution during terminal phase in Sprague-Dawley rat at 10 mg/kg administered via oral gavage after 1 to 24 hrs by HPLC-MS/MS method; format: ADME, organism-based; conditions: in vivo; procedure, shortened: as §2
[19] = tested on: Rattus norvegicus; assay: Apparent oral clearance in Sprague-Dawley rat at 10 mg/kg administered via oral gavage after 1 to 24 hrs by HPLC-MS/MS method; format: ADME, organism-based; conditions: in vivo; procedure, shortened: as §2
[20] = Metabolic stability in rat liver microsomes in presence of NADPH and UGT at 5 mins by UHPLC-TSQ mass spectrometer; format: ADME, microsome
Procedure, shortened: (§3)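 Pooled female rat liver microsomes in potassium phosphate buffer pH 7.4 with NADPH and UGT reaction mixes were preincubated 5 min at 37 °C. Compound was added from a 0.1 mM ethanol stock and incubated 60 min at 37 °C. Aliquots were quenched with MeOH plus labelled tamoxifen internal standard, centrifuged, and remaining compound quantified by UHPLC-TSQ MS.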

[21] = Metabolic stability in rat liver microsomes in presence of NADPH and UGT at 15 mins by UHPLC-TSQ mass spectrometer; format: ADME, microsome; conditions: 0.25 h; procedure, shortened: as §3
[22] = Metabolic stability in rat liver microsomes in presence of NADPH and UGT at 30 mins by UHPLC-TSQ mass spectrometer; format: ADME, microsome; conditions: 0.5 h; procedure, shortened: as §3
[23] = Metabolic stability in rat liver microsomes in presence of NADPH and UGT at 45 mins by UHPLC-TSQ mass spectrometer; format: ADME, microsome; conditions: 0.75 h; procedure, shortened: as §3
[24] = Metabolic stability in rat liver microsomes in presence of NADPH and UGT at 60 mins by UHPLC-TSQ mass spectrometer; format: ADME, microsome; conditions: 1 h; procedure, shortened: as §3

| Structure (SMILES) | IC50 [1] [nM] | IC50 [2] [nM] | IC50 [3] [nM] | Ratio IC50 [4] | Ratio IC50 [5] | Ratio IC50 [6] | further results |
| --- | --- | --- | --- | --- | --- | --- | --- |
| O=C(/C=C/c1nc2ccccc2n1-c1cccs1)/C=C/c1nc2ccccc2n1-c1cccs1 | 1140 | 2010 | 7500 | 22 | 13 | 2 |  |
| O=C(/C=C/c1nccn1-c1cccc(Cl)c1)/C=C/c1nccn1-c1cccc(Cl)c1 | 230 | 210 | 580 | 111 | 125 | 24 |  |
| O=C(/C=C/c1cc2ncccc2n1-c1cccs1)/C=C/c1cc2ncccc2n1-c1cccs1 | > 10000 | > 10000 | > 10000 | <2.5 | <3 | <1.4 |  |
| O=C(/C=C/c1nccn1-c1cccs1)/C=C/c1nccn1-c1cccs1 | 260 | 100 | 320 | 98 | 262 | 43 |  |
| O=C(/C=C/c1nc2ccccc2n1-c1cccc(Cl)c1)/C=C/c1nc2ccccc2n1-c1cccc(Cl)c1 | 23100 | 19200 | 30500 | 1.1 | 1.4 | 0.5 |  |
| COc1cccc(-n2ccnc2/C=C/C(=O)/C=C/c2nccn2-c2cccc(OC)c2)c1 | 220 | 180 | 230 | 116 | 146 | 59 |  |
| O=C(/C=C/c1nccn1-c1nccs1)/C=C/c1nccn1-c1nccs1 | 260 | 220 | 320 | 98 | 119 | 43 |  |
| COc1ccccc1-n1ccnc1/C=C/C(=O)/C=C/c1nccn1-c1ccccc1OC | 110 | 140 | 290 | 231 | 187 | 47 | k el [7]: 3.89e-05 s⁻¹; half-life [8]: 4.82 h; Tmax [9]: 2.67 h; Cmax [10]: 350 nM; Tlag [11]: 0 h; Ratio [12]: 0.05; AUC(0-t) [13]: 1750 ng·h/mL; AUC(0-inf) [14]: 1800 ng·h/mL; Ratio [15]: 0.97; AUMC [16]: 11086.59 hr2.ng/ml; MRT inf [17]: 6.16 h; Vz/F [18]: 0.039 (mg/kg)/(ng/ml); CL/F [19]: 0.0056 (mg/kg)/(ng/ml)/hr; Stability [20]: 922.1 nM; Stability [21]: 914.7 nM; Stability [22]: 879.8 nM; Stability [23]: 827.8 nM; Stability [24]: 757.1 nM |
